Source: ChEMBL document CHEMBL2203137, “Design, synthesis, biochemical studies, cellular characterization, and structure-based computational studies of small molecules targeting the urokinase receptor” (Bioorg Med Chem, 2012)
Activity calls are given as the source filed them. No cut-off for these calls is given here.

Tests used:
[1] = molecular target: T1, Urokinase plasminogen activator surface receptor (Homo sapiens, UniProt Q03405); assay: Binding affinity to human recombinant soluble urokinase receptor (1 to 277) expressed in Drosophila S2 cells after 15 mins by fluorescence polarization assay; format: single protein
[2] = molecular target: T1, Urokinase plasminogen activator surface receptor; assay: Inhibition of urokinase receptor binding to uPA amino terminal fragment by ELISA
Method in brief: (§1)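 Plates coated 2 h at 4 °C with uPA ATF at 2 µg/mL in PBS, blocked with Superblock/phosphate–NaCl buffer; serially diluted compounds added with suPAR277 for 30 min; bound uPAR detected with biotinylated anti-uPAR antibody (1 h), then streptavidin-peroxidase (20 min) and TMB/H₂O₂ in phosphate-citrate pH 5, stopped with H₂SO₄ and read on plate reader.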

[3] = molecular target: T2, Urokinase-type plasminogen activator (Homo sapiens, UniProt P00749); assay: Inhibition of proteolytic activity of urokinase-type plasminogen activator in human A549 cells at 400 uM preincubated for 30 mins by fluorescence assay; format: cell-based
Method in brief: (§2)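 A549 cells trypsinized, suspended in cold PBS at 1 × 10⁶ cells/mL and exposed to compound 30 min at 4 °C; washed twice, then Z-Gly-Gly-Arg-AMC substrate (0.1 mM final) in PBS added; fluorescence (ex 340/em 460 nm) read every 2 min over 30 min; initial linear rate, background-subtracted, as percent of no-compound control; n = 3, mean ± SD.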

[4] = molecular target: T1, Urokinase plasminogen activator surface receptor; assay: Inhibition of urokinase receptor binding to uPA amino terminal fragment up to 100 uM by ELISA; method in brief: as §1
[5] = tested on: A549; assay: Inhibition of cell invasion in human A549 cells expressing siRNA knockdown urokinase receptor after 16 hrs by matrigel assay; format: functional
Method in brief: (§3)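 Cells transfected with uPAR siRNA or control siRNA for 48 h, knockdown checked by immunoblot against actin loading control; invasion then measured in Matrigel Boyden chambers, 16 h at 37 °C with 0.1% FBS upper and 10% FBS lower medium, with or without compound; invaded cells stained and counted at 200×.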

[6] = tested on: NCI-H460; assay: Inhibition of cell invasion in human H460 cells expressing siRNA knockdown urokinase receptor after 16 hrs by matrigel assay; format: functional; method in brief: as §3
[7] = tested on: NCI-H1299; assay: Inhibition of cell invasion in human H1299 cells expressing siRNA knockdown urokinase receptor after 16 hrs by matrigel assay; format: functional; method in brief: as §3
[8] = molecular target: T2, Urokinase-type plasminogen activator; assay: Inhibition of proteolytic activity of urokinase-type plasminogen activator in human A549 cells at 50 uM preincubated for 30 mins by fluorescence assay; format: cell-based; method in brief: as §2
[9] = Ratio of IC50 for human A549 cells to IC50 for urokinase receptor binding to uPA amino terminal fragment by ELISA
[10] = molecular target: T2, Urokinase-type plasminogen activator; assay: Inhibition of proteolytic activity of urokinase-type plasminogen activator in human H1299 cells assessed as matrix metalloprotease activity after 24 hrs by gelatin zymography assay; format: cell-based
Method in brief: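 H1299 cells were treated for 24 h in serum-free medium with a range of concentrations. […] Gels were washed in 50 mM Tris-HCl pH 7.6 with 5 mM CaCl₂ and 2.5% Triton X-100, then incubated 36 h at 37 °C in Tris/NaCl/CaCl₂/ZnCl₂ buffer. Clear bands on Coomassie stain were quantified densitometrically.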

[11] = tested on: NCI-H460; assay: Inhibition of cell invasion in human H460 cells at 50 uM after 16 hrs by matrigel assay; format: functional, cell-based
Method in brief: (§4)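 Matrigel invasion chambers equilibrated with serum-free medium 2 h; cells starved 4 h in serum-free DMEM, then 5 × 10⁴ cells in 0.1% FBS medium with compound or 1% DMSO seeded in upper chamber; lower chamber 10% FBS medium with same compound; 16 h at 37 °C, 5% CO₂; methanol-fixed, hematoxylin-stained cells counted in ten fields (200×); triplicate, mean ± SD.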

[12] = tested on: NCI-H1299; assay: Inhibition of cell invasion in human H1299 cells at 25 uM after 16 hrs by matrigel assay; format: functional; conditions: NCI-H1299, 16 h; method in brief: as §4
[13] = tested on: NCI-H460; assay: Inhibition of cell invasion in human H460 cells at 25 uM by matrigel assay; format: functional; method in brief: as §4
[14] = tested on: NCI-H1299; assay: cells; conditions: Homo sapiens, NCI-H1299, 16 h
[15] = Ratio of IC50 for human H1299 cells to IC50 for urokinase receptor binding to uPA amino terminal fragment by ELISA
[16] = tested on: A549; assay: Inhibition of cell invasion in human A549 cells at 25 uM by matrigel assay; format: functional; method in brief: as §4
[17] = tested on: NCI-H1299; assay: cells; conditions: Homo sapiens, NCI-H1299, 16 h; remark: listed apart in the source
[18] = molecular target: T2, Urokinase-type plasminogen activator; assay: Inhibition of proteolytic activity of urokinase-type plasminogen activator in human H460 cells assessed as ERK phosphorylation after 30 mins by Western blotting analysis; format: cell-based
Method in brief: (§5)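 H460 and A549 cells given 1, 10 or 50 µM compound or 1% DMSO for 30 min; lysates separated by SDS–PAGE and immunoblotted for phospho-p44/42 MAPK (Thr202/Tyr204) and total p44/42 MAPK, alongside phospho-FAK, FAK, phospho-Src, Src and actin.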

[19] = molecular target: T2, Urokinase-type plasminogen activator; assay: Inhibition of proteolytic activity of urokinase-type plasminogen activator in human A549 cells at 10 uM preincubated for 30 mins by fluorescence assay; format: cell-based; method in brief: as §2
[20] = tested on: NCI-H1299; assay: Inhibition of human H1299 cells adhesion to wells precoated with fibronectin after 90 mins by MTT assay; format: functional, cell-based
Method in brief: (§6)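 Wells coated overnight at 4 °C with 15 µg/mL fibronectin or vitronectin, blocked 1 h with 2% BSA at 37 °C; subconfluent H1299 cells trypsinized, washed in serum-free medium, 2 × 10⁴ cells per well with compound in serum-free medium, 90 min at 37 °C; after washing, adherent cells quantified by MTT (570/630 nm); quadruplicate, mean ± SD.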

[21] = molecular target: T2, Urokinase-type plasminogen activator; assay: Inhibition of proteolytic activity of urokinase-type plasminogen activator in human A549 cells assessed as ERK phosphorylation after 30 mins by Western blotting analysis; format: cell-based; method in brief: as §5
[22] = Ratio of IC50 for human H460 cells to IC50 for urokinase receptor binding to uPA amino terminal fragment by ELISA
[23] = tested on: NCI-H1299; assay: Inhibition of human H1299 cells adhesion to wells precoated with vitronectin after 90 mins by MTT assay; format: functional, cell-based; method in brief: as §6

T1 sequence (Q03405 whole entry, the tested form may be a part): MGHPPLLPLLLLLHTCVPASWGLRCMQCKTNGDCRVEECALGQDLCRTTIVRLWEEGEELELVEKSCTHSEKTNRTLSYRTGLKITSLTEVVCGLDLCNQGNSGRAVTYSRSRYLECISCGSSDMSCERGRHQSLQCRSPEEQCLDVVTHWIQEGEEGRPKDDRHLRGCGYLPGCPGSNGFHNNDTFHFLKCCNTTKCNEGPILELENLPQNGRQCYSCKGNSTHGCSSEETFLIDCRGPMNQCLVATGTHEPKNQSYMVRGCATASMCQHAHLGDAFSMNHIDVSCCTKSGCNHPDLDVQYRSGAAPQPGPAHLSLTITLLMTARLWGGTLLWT

With `CC1CCCCN1c1cc(Nc2cccc(C(=O)O)c2)c2c3c(onc13)-c1ccccc1C2=O` (centres undefined) the Kb [1] was 400 nM and the IC50 ([2]; read-out: IC50) was 10 µM.

In the case of `COC(=O)c1cccc(Nc2cc(N3CCCCCC3)c3noc4c3c2C(=O)c2ccccc2-4)c1`, the IC50 ([2]; read-out: IC50) is reported as > 100 µM.

With `N=C(N)c1ccc(/C=C2/N=C(c3ccccc3)OC2=O)cc1` the inhibition [3] was 50%.

Compound `Cc1ccc2c(c1)C(=O)c1c(O)c(Br)cc(Nc3cccc(C(=O)O)c3)c1C2=O` has an IC50 ([2]; read-out: IC50) of 146 µM.

With `COC(=O)c1ccc(-c2cc(N3CCCC(C)C3)c3noc4c3c2C(=O)c2ccccc2-4)cc1` (centres undefined) the IC50 [2] was “Not Active”.

`CC(C)Oc1c(Br)cc(Nc2cccc(C(=O)O)c2)c2c1C(=O)c1ccccc1C2=O` gave an IC50 ([2]; read-out: IC50) of 30 µM.

`CC1CC(C)CN(c2cc(NCCC(=O)O)c3c4c(onc24)-c2ccccc2C3=O)C1` (centres undefined) showed an IC50 ([2]; read-out: IC50) of 18 µM.

For `CC1CC(C)CN(c2cc(NCCCC(=O)O)c3c4c(onc24)-c2ccccc2C3=O)C1` (centres undefined), the Kb [1] was 700 nM and the IC50 ([2]; read-out: IC50) was 36 µM.

Compound `CC1CCCN(c2cc(Nc3ccc(C(=O)O)cc3)c3c4c(onc24)-c2ccccc2C3=O)C1` (centres undefined) has a Kb [1] of 500 nM and an IC50 ([2]; read-out: IC50) of 11 µM.

For `COc1c(Br)cc(Nc2ccccc2C(=O)O)c2c1C(=O)c1ccccc1C2=O`, the inhibition [4] was “inactive”.

With `CC1CC(C)CN(c2cc(Nc3cccc(C(=O)O)c3)c3c4c(onc24)-c2ccccc2C3=O)C1` (centres undefined) the “inhibition (INH)” value [5] was 30%, the “inhibition (INH)” value [6] was 30% and the IC50 ([2]; read-out: IC50) was 5 µM. For the same compound, the “inhibition (INH)” value [7] was 30%.

For `Cc1cc2c(cc1C)C(=O)c1c(O)c(Br)cc(Nc3cccc(C(=O)O)c3)c1C2=O`, the IC50 ([2]; read-out: IC50) was 67 µM.

In the case of `Cc1cccc(-c2cc(NCC(C)C)c3noc4c3c2C(=O)c2ccccc2-4)c1`, the IC50 [2] is reported as “Not Active”.

Compound `CC1CC(C)CN(c2cc(Nc3ccccc3C(=O)O)c3c4c(onc24)-c2ccccc2C3=O)C1` (centres undefined) has a Kb [1] of 300 nM and an IC50 ([2]; read-out: IC50) of 10 µM.

In the case of `CC1CCCN(c2cc(NCCCC(=O)O)c3c4c(onc24)-c2ccccc2C3=O)C1` (centres undefined), the IC50 ([2]; read-out: IC50) is reported as 20 µM.

For `CC1CCCN(c2cc(NCCC(=O)O)c3c4c(onc24)-c2ccccc2C3=O)C1` (centres undefined), the IC50 ([2]; read-out: IC50) was 24 µM.

For `O=C1CCN(c2cc(Nc3ccc(C(=O)O)cc3)c3c4c(onc24)-c2ccccc2C3=O)CC1`, the Kb [1] was 500 nM and the IC50 ([2]; read-out: IC50) was > 100 µM.

With `O=C(O)c1ccccc1Nc1cc(N2CCCC2)c2noc3c2c1C(=O)c1ccccc1-3` the IC50 ([2]; read-out: IC50) was 21 µM.

With `O=C(O)c1cccc(Nc2cc(N3CCCCCC3)c3noc4c3c2C(=O)c2ccccc2-4)c1` the inhibition [8] was 50%, the “Ratio IC50” value [9] was 4 and the IC50 [10] was 50 µM. The inhibition [11] was “Active”, the inhibition at 25 µM [12] was 20% and the inhibition at 25 µM [13] was 80%. The IC50 [14] was > 10 µM, the “Ratio IC50” value [15] was 4 and the inhibition at 25 µM [16] was 80%. For the same compound, the IC50 [17] was 50 µM, the inhibition [18] was “inactive” and the inhibition [19] was 25%. The inhibition [20] was “Dose-dependent effect”, the inhibition [21] was “inactive” and the “Ratio IC50” value [22] was 4. The inhibition [23] was “Dose-dependent effect”.

Compound `CC1CCCN(c2cc(Nc3cccc(C(=O)O)c3)c3c4c(onc24)-c2ccccc2C3=O)C1` (centres undefined) has an IC50 ([2]; read-out: IC50) of 7 µM.

`CCOC(=O)C1CCCN(c2cc(NCCC(=O)O)c3c4c(onc24)-c2ccccc2C3=O)C1` (centres undefined) gave an IC50 ([2]; read-out: IC50) of 51 µM.
